Test results reported in ChEMBL document CHEMBL4613249, “Serendipitous Discovery of Leucine and Methionine Depletion Agents during the Search for Polyamine Transport Inhibitors” (J Med Chem, 2020).
The source made the active and inactive calls. The calls are words filed in the database; no cut-off is given here.

Experiments:
[1] = tested on: L3.6pl; assay: Effect on polyamine level in human L3.6PL cells assessed as decrease in intracellular spermine level at 7 uM measured after 72 hrs in presence of amine oxidase suppressor aminoguanidine by LCMS analysis relative to control; format: functional; set-up: scale not given: the % may be the effect or the level left
Procedure, shortened: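 L3.6pl cells, 50,000 cells/mL in 10 mL per Petri dish with 1 mM aminoguanidine, plated overnight. Dosed with compound at 2, 5 or 7 μM from PBS stocks, then 72 h at 37°C. Intracellular polyamines measured by N-dansylation and HPLC, in duplicate, as nmol/mg protein against a parallel untreated control.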

[2] = molecular target: Large neutral amino acids transporter small subunit 1 (Homo sapiens) (UniProt Q01650); assay: Inhibition of LAT1-mediated [3H]-leucine uptake in human L3.6PL cells at 2 to 7 uM preincubated for 24 hrs at 37 degree C followed by HBBS addition and compound washout and subsequent compound dosing measured after 30 mins by scintillation counter method; format: cell-based
Procedure, shortened: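 L3.6pl cells were preincubated 24 h at 37°C with compound, washed and placed in HBSS. Compound was then added back just before ³H-leucine, followed by a 30 min incubation at 37°C. After cold washes, radioactivity was counted and normalized to μg protein.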

[3] = molecular target: Large neutral amino acids transporter small subunit 1 (Homo sapiens) (UniProt Q01650); assay: Induction of LAT1-mediated polyamine efflux in human L3.6PL cells assessed as increase in [3H]leucine efflux at 60 uM measured after 30 mins at 37 degC by scintillation counting method; format: cell-based
Procedure, shortened: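 L3.6pl cells preloaded 5 min at 37°C with 3H-leucine and washed three times with cold HBSS. Compound (60 μM) given alone for 30 min at 37°C. Radioactivity of released 3H-leucine counted in the supernatant. Untreated and 100 μM unlabeled leucine lanes set the efflux range.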

[4] = tested on: CHO-MG; assay: Cytotoxicity against CHO-MG cells assessed as reduction in cell viability after 48 hrs by MTS assay; format: cell-based; conditions: Cricetulus griseus
Procedure, shortened: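 Cells in RPMI 1640 with 10% FBS, 1% penicillin/streptomycin, 37°C, 5% CO2, with aminoguanidine (1 mM for CHO K1 and CHO-MG, 250 μM for L3.6pl). Plated overnight at 1000 cells/well (CHO lines) or 500 cells/well (L3.6pl). Compound in PBS added, 48 h exposure. Growth read as MTS formazan absorbance at 490 nm. IC50 is the dose giving 50% relative growth versus untreated control. Run twice in triplicate.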

[5] = molecular target: Large neutral amino acids transporter small subunit 1 (Homo sapiens) (UniProt Q01650); assay: Induction of LAT1-mediated polyamine efflux in aminoguanidine pretreated human L3.6PL cells assessed as reduction in cell viability at 5 uM measured after 72 hrs in presence of putrescine by MTS assay; format: cell-based
Procedure, shortened: (§1)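 L3.6pl cells pre-incubated 24 h with 250 μM aminoguanidine. Then given increasing compound plus putrescine, spermidine or spermine, each fixed at 1 or 5 μM, for 72 h at 37°C. Growth by MTS relative to untreated control.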

[6] = tested on: L3.6pl; assay: Effect on polyamine level in human L3.6PL cells assessed as ornithine level per mg protein in supernatant at 2 uM measured after 72 hrs in presence of amine oxidase suppressor aminoguanidine by LCMS analysis (reference value: 10588 +/- 3212 pmol/mg); format: functional
[7] = tested on: L3.6pl; assay: Cytotoxicity against human L3.6PL cells assessed as reduction in cell viability at 1 uM measured after 72 hrs by MTS assay; format: cell-based
Procedure, shortened: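 L3.6pl cells given compound at increasing concentrations, alone or with Ant-44 fixed at 2 μM, for 72 h at 37°C. % cell growth by MTS against an untreated control run in parallel, in triplicate.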

[8] = molecular target: Large neutral amino acids transporter small subunit 1 (Homo sapiens) (UniProt Q01650); assay: Induction of LAT1-mediated polyamine efflux in aminoguanidine pretreated human L3.6PL cells assessed as reduction in cell viability at 5 uM measured after 72 hrs in presence of spermidine by MTS assay; format: cell-based; procedure, shortened: as §1
[9] = tested on: L3.6pl; assay: Effect on polyamine level in human L3.6PL cells assessed as acetyl spermine level per mg protein in supernatant at 5 uM measured after 72 hrs in presence of amine oxidase suppressor aminoguanidine by LCMS analysis (reference value: 77 +/- 43 pmol/mg); format: functional
[10] = tested on: L3.6pl; assay: Effect on polyamine level in human L3.6PL cells assessed as glutamic acid level per mg protein in supernatant at 2 uM measured after 72 hrs in presence of amine oxidase suppressor aminoguanidine by LCMS analysis (reference value: 23412 +/- 3983 pmol/mg)
[11] = tested on: CHO-MG; assay: Induction of polyamine efflux in aminoguanidine pretreated CHO-MG cells assessed as reduction in cell viability measured after 72 hrs in presence of spermidine by MTS assay; format: ADME, cell-based, Cricetulus griseus; conditions: chinese hamster
[12] = tested on: L3.6pl; assay: Effect on polyamine level in human L3.6PL cells assessed as spermidine level per mg protein in supernatant at 5 uM measured after 72 hrs in presence of amine oxidase suppressor aminoguanidine by LCMS analysis (reference value: 339 pmol/mg); format: functional
[13] = tested on: L3.6pl; assay: Effect on polyamine level in human L3.6PL cells assessed as acetyl spermine level per mg protein in supernatant at 2 uM measured after 72 hrs in presence of amine oxidase suppressor aminoguanidine by LCMS analysis (reference value: 77 +/- 43 pmol/mg); format: functional
[14] = molecular target: Large neutral amino acids transporter small subunit 1 (Homo sapiens) (UniProt Q01650); assay: Induction of LAT1-mediated polyamine efflux in aminoguanidine pretreated human L3.6PL cells assessed as reduction in cell viability at 5 uM measured after 72 hrs in presence of spermine by MTS assay; format: cell-based; procedure, shortened: as §1
[15] = molecular target: Large neutral amino acids transporter small subunit 1 (Homo sapiens) (UniProt Q01650); assay: Inhibition of LAT1-mediated amino acid transport in human L3.6PL cells assessed as reduction in intracellular leucine level measured after 72 hrs by LCMS analysis; format: cell-based
Procedure, shortened: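 L3.6pl cells (50,000 cells/mL, 10 mL, 1 mM aminoguanidine) were seeded in poly-lysine-treated 9 cm dishes and incubated overnight at 37°C. They were then dosed with compound at 2, 5 or 7 μM from PBS stocks (2, 5, 7 mM) and incubated 72 h. Runs were done in triplicate, with amino acid levels per mg protein.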

[16] = tested on: L3.6pl; assay: Effect on polyamine level in human L3.6PL cells assessed as leucine level per mg protein in supernatant at 2 uM measured after 72 hrs in presence of amine oxidase suppressor aminoguanidine by LCMS analysis (reference value: 18009 +/- 9061 pmol/mg); format: functional
[17] = molecular target: Large neutral amino acids transporter small subunit 1 (Homo sapiens) (UniProt Q01650); assay: Induction of LAT1-mediated polyamine efflux in aminoguanidine pretreated human L3.6PL cells assessed as reduction in cell viability up to 15 uM by MTS assay; format: cell-based; conditions: TDE = time-dependent effect
[18] = tested on: L3.6pl; assay: Effect on polyamine level in human L3.6PL cells assessed as spermine level per mg protein in supernatant at 2 uM measured after 72 hrs in presence of amine oxidase suppressor aminoguanidine by LCMS analysis (reference value: 6152 +/- 5596 pmol/mg); format: functional
[19] = tested on: L3.6pl; assay: Effect on polyamine level in human L3.6PL cells assessed as acetyl spermidine level per mg protein in supernatant at 2 uM measured after 72 hrs in presence of amine oxidase suppressor aminoguanidine by LCMS analysis (reference value: 1936 +/- 1365 pmol/mg); format: functional
[20] = tested on: CHO-K1; assay: Induction of polyamine efflux in aminoguanidine pretreated CHOK1 cells assessed as reduction in cell viability measured after 72 hrs in presence of putrescine by MTS assay; format: ADME, cell-based, Cricetulus griseus; conditions: chinese hamster, cho-k1, 72 h

Chain of Large neutral amino acids transporter small subunit 1 (Homo sapiens) (Q01650 whole entry): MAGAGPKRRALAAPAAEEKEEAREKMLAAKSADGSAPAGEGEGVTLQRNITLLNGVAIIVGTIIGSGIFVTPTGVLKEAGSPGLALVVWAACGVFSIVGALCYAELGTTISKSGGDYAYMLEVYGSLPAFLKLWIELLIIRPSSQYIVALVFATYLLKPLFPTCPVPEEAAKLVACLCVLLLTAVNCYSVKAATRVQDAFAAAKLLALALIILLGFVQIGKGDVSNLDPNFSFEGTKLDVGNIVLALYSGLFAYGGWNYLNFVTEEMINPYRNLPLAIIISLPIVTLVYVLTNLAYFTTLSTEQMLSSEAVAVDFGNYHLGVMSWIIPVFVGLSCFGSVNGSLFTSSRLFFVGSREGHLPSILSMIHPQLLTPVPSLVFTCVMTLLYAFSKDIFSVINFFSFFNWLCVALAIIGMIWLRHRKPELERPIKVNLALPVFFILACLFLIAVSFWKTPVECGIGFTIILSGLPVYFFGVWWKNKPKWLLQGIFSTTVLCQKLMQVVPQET

- inhibition [2]: inactive
- Activity [3]: Active
- inhibition [15]: Dose-dependent effect
Structure (SMILES): CC(C)CCN1CCN([C@@H](CNCc2ccccc2)CC2CCCCC2)C[C@@H]1CC(C)C
- Activity [1]: 30%
- IC50 [4]: 8.93 µM
- Activity [5]: Active
- Activity [6]: 9249 pmol/mg
- Activity [7]: Non-Toxic
- Activity [8]: Active
- Activity [9]: 36 pmol/mg
- Activity [10]: 20231 pmol/mg
- Activity [11]: Active
- Activity [12]: 167 pmol/mg
- Activity [13]: 49 pmol/mg
- Activity [14]: Active
- Activity [16]: 15055 pmol/mg
- Activity [17]: Tde
- Activity [18]: 2532 pmol/mg
- Activity [19]: 1649 pmol/mg
- Activity [20]: Active
